Laboratory results published in ChEMBL document CHEMBL4689842, “EUbOPEN Chemogenomics Library wave 1” (2021).

Test system: Fibroblast
Assay: Multiplex assay against human fibroblast
Assay type: toxicity, cell-based
Outline: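 Hoechst33342, BioTracker Green Microtubule Cytoskeleton Dye, MitoTracker Red and Annexin V Alexa Fluor 680 were added to live cells at seeding, and imaging on a CQ1 microscope at 37°C and 5% CO2 followed compound addition. Gating by CellPathfinder machine learning separated cells into Hoechst high-intensity objects or normal cells, then normal cells into healthy, pyknosed or fragmented nuclei, then pyknosed cells into mitotic or apoptotic. Per cents of healthy-nucleus cells are reported for the tubulin, mitochondrial-mass and membrane-permeability phenotypes.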

[1] = 12 h, 1 µM, compound concentration 1 uM, replicate 1
[2] = 12 h, 1 µM, compound concentration 1 uM, replicate 2
[3] = 12 h, 10 µM, compound concentration 10 uM, replicate 1
[4] = 12 h, 10 µM, compound concentration 10 uM, replicate 2
[5] = 24 h, 1 µM, compound concentration 1 uM, replicate 1
[6] = 24 h, 1 µM, compound concentration 1 uM, replicate 2
[7] = 24 h, 10 µM, compound concentration 10 uM, replicate 1
[8] = 24 h, 10 µM, compound concentration 10 uM, replicate 2
[9] = 48 h, 1 µM, compound concentration 1 uM, replicate 1
[10] = 48 h, 1 µM, compound concentration 1 uM, replicate 2
[11] = 48 h, 10 µM, compound concentration 10 uM, replicate 1
[12] = 48 h, 10 µM, compound concentration 10 uM, replicate 2

## COc1cccc([C@@H](C)NCCCc2ccccc2Cl)c1.Cl [TECALCET HYDROCHLORIDE]
[1]
  Population Apoptotic (%): 55%
  Population Fragmented Nuclei (%): 20%
  Population Healthy Nuclei (%): 53%
  Population Hoechst High Intensity Objects (%): 9%
  Population Membrane Permeable-Phenotype (%): 22%
  Population Mitochondria Different-Phenotype (%): 4%
  Population Mitotic Cells (%): 44%
  Population Normal (%): 90%
  Population Pyknosed Nuclei (%): 25%
  Population Tubulin-Different-Phenotype (%): 53%
  Total Cell Count: 222
[2]
  Population Apoptotic (%): 16%
  Population Fragmented Nuclei (%): 10%
  Population Healthy Nuclei (%): 81%
  Population Hoechst High Intensity Objects (%): 10%
  Population Membrane Permeable-Phenotype (%): 6%
  Population Mitochondria Different-Phenotype (%): 20%
  Population Mitotic Cells (%): 83%
  Population Normal (%): 89%
  Population Pyknosed Nuclei (%): 8%
  Population Tubulin-Different-Phenotype (%): 18%
  Total Cell Count: 70
[3]
  Population Apoptotic (%): 62%
  Population Fragmented Nuclei (%): 26%
  Population Healthy Nuclei (%): 43%
  Population Hoechst High Intensity Objects (%): 12%
  Population Membrane Permeable-Phenotype (%): 11%
  Population Mitochondria Different-Phenotype (%): 17%
  Population Mitotic Cells (%): 37%
  Population Normal (%): 87%
  Population Pyknosed Nuclei (%): 29%
  Population Tubulin-Different-Phenotype (%): 71%
  Total Cell Count: 183
[4]
  Population Apoptotic (%): 41%
  Population Fragmented Nuclei (%): 7%
  Population Healthy Nuclei (%): 75%
  Population Hoechst High Intensity Objects (%): 5%
  Population Membrane Permeable-Phenotype (%): 18%
  Population Mitochondria Different-Phenotype (%): 90%
  Population Mitotic Cells (%): 58%
  Population Normal (%): 94%
  Population Pyknosed Nuclei (%): 17%
  Population Tubulin-Different-Phenotype (%): 96%
  Total Cell Count: 83
[5]
  Population Apoptotic (%): 56%
  Population Fragmented Nuclei (%): 28%
  Population Healthy Nuclei (%): 50%
  Population Hoechst High Intensity Objects (%): 10%
  Population Membrane Permeable-Phenotype (%): 26%
  Population Mitochondria Different-Phenotype (%): 4%
  Population Mitotic Cells (%): 43%
  Population Normal (%): 89%
  Population Pyknosed Nuclei (%): 21%
  Population Tubulin-Different-Phenotype (%): 62%
  Total Cell Count: 217
[6]
  Population Apoptotic (%): 77%
  Population Fragmented Nuclei (%): 8%
  Population Healthy Nuclei (%): 80%
  Population Hoechst High Intensity Objects (%): 8%
  Population Membrane Permeable-Phenotype (%): 6%
  Population Mitochondria Different-Phenotype (%): 6%
  Population Mitotic Cells (%): 22%
  Population Normal (%): 91%
  Population Pyknosed Nuclei (%): 10%
  Population Tubulin-Different-Phenotype (%): 12%
  Total Cell Count: 95
[7]
  Population Apoptotic (%): 61%
  Population Fragmented Nuclei (%): 25%
  Population Healthy Nuclei (%): 53%
  Population Hoechst High Intensity Objects (%): 17%
  Population Membrane Permeable-Phenotype (%): 13%
  Population Mitochondria Different-Phenotype (%): 31%
  Population Mitotic Cells (%): 38%
  Population Normal (%): 82%
  Population Pyknosed Nuclei (%): 21%
  Population Tubulin-Different-Phenotype (%): 75%
  Total Cell Count: 178
[8]
  Population Apoptotic (%): 35%
  Population Fragmented Nuclei (%): 8%
  Population Healthy Nuclei (%): 70%
  Population Hoechst High Intensity Objects (%): 8%
  Population Membrane Permeable-Phenotype (%): 24%
  Population Mitochondria Different-Phenotype (%): 91%
  Population Mitotic Cells (%): 64%
  Population Normal (%): 91%
  Population Pyknosed Nuclei (%): 20%
  Population Tubulin-Different-Phenotype (%): 92%
  Total Cell Count: 97
[9]
  Population Apoptotic (%): 54%
  Population Fragmented Nuclei (%): 28%
  Population Healthy Nuclei (%): 60%
  Population Hoechst High Intensity Objects (%): 10%
  Population Membrane Permeable-Phenotype (%): 19%
  Population Mitochondria Different-Phenotype (%): 3%
  Population Mitotic Cells (%): 45%
  Population Normal (%): 89%
  Population Pyknosed Nuclei (%): 10%
  Population Tubulin-Different-Phenotype (%): 42%
  Total Cell Count: 229
[10]
  Population Apoptotic (%): 0%
  Population Healthy Nuclei (%): 70%
  Population Hoechst High Intensity Objects (%): 13%
  Population Membrane Permeable-Phenotype (%): 13%
  Population Mitochondria Different-Phenotype (%): 4%
  Population Mitotic Cells (%): 100%
  Population Normal (%): 87%
  Population Pyknosed Nuclei (%): 1%
  Population Tubulin-Different-Phenotype (%): 40%
  Total Cell Count: 100
[11]
  Population Apoptotic (%): 76%
  Population Fragmented Nuclei (%): 46%
  Population Healthy Nuclei (%): 45%
  Population Hoechst High Intensity Objects (%): 21%
  Population Membrane Permeable-Phenotype (%): 6%
  Population Mitochondria Different-Phenotype (%): 16%
  Population Mitotic Cells (%): 23%
  Population Normal (%): 78%
  Population Pyknosed Nuclei (%): 8%
  Population Tubulin-Different-Phenotype (%): 60%
  Total Cell Count: 207
[12]
  Population Apoptotic (%): 0%
  Population Fragmented Nuclei (%): 56%
  Population Healthy Nuclei (%): 43%
  Population Hoechst High Intensity Objects (%): 15%
  Population Membrane Permeable-Phenotype (%): 0%
  Population Mitochondria Different-Phenotype (%): 12%
  Population Mitotic Cells (%): 100%
  Population Normal (%): 84%
  Population Pyknosed Nuclei (%): 0%
  Population Tubulin-Different-Phenotype (%): 76%
  Total Cell Count: 138

## Cl.N#Cc1ccc2[nH]cc(CCCCN3CCN(c4ccc5oc(C(N)=O)cc5c4)CC3)c2c1 [VILAZODONE HYDROCHLORIDE]
[1]
  Population Apoptotic (%): 75%
  Population Fragmented Nuclei (%): 38%
  Population Healthy Nuclei (%): 22%
  Population Hoechst High Intensity Objects (%): 19%
  Population Membrane Permeable-Phenotype (%): 28%
  Population Mitochondria Different-Phenotype (%): 9%
  Population Mitotic Cells (%): 25%
  Population Normal (%): 80%
  Population Pyknosed Nuclei (%): 38%
  Population Tubulin-Different-Phenotype (%): 47%
  Total Cell Count: 116
[2]
  Population Apoptotic (%): 27%
  Population Fragmented Nuclei (%): 14%
  Population Healthy Nuclei (%): 70%
  Population Hoechst High Intensity Objects (%): 2%
  Population Membrane Permeable-Phenotype (%): 6%
  Population Mitochondria Different-Phenotype (%): 30%
  Population Mitotic Cells (%): 72%
  Population Normal (%): 97%
  Population Pyknosed Nuclei (%): 15%
  Population Tubulin-Different-Phenotype (%): 18%
  Total Cell Count: 50
[3]
  Population Apoptotic (%): 69%
  Population Fragmented Nuclei (%): 19%
  Population Healthy Nuclei (%): 18%
  Population Hoechst High Intensity Objects (%): 35%
  Population Membrane Permeable-Phenotype (%): 17%
  Population Mitochondria Different-Phenotype (%): 21%
  Population Mitotic Cells (%): 30%
  Population Normal (%): 64%
  Population Pyknosed Nuclei (%): 62%
  Population Tubulin-Different-Phenotype (%): 52%
  Total Cell Count: 197
[4]
  Population Apoptotic (%): 67%
  Population Fragmented Nuclei (%): 20%
  Population Healthy Nuclei (%): 14%
  Population Hoechst High Intensity Objects (%): 10%
  Population Membrane Permeable-Phenotype (%): 38%
  Population Mitochondria Different-Phenotype (%): 46%
  Population Mitotic Cells (%): 32%
  Population Normal (%): 89%
  Population Pyknosed Nuclei (%): 64%
  Population Tubulin-Different-Phenotype (%): 92%
  Total Cell Count: 72
[5]
  Population Apoptotic (%): 63%
  Population Fragmented Nuclei (%): 32%
  Population Healthy Nuclei (%): 42%
  Population Hoechst High Intensity Objects (%): 25%
  Population Membrane Permeable-Phenotype (%): 21%
  Population Mitochondria Different-Phenotype (%): 8%
  Population Mitotic Cells (%): 36%
  Population Normal (%): 74%
  Population Pyknosed Nuclei (%): 25%
  Population Tubulin-Different-Phenotype (%): 51%
  Total Cell Count: 118
[6]
  Population Apoptotic (%): 60%
  Population Fragmented Nuclei (%): 15%
  Population Healthy Nuclei (%): 78%
  Population Hoechst High Intensity Objects (%): 1%
  Population Membrane Permeable-Phenotype (%): 3%
  Population Mitochondria Different-Phenotype (%): 19%
  Population Mitotic Cells (%): 40%
  Population Normal (%): 98%
  Population Pyknosed Nuclei (%): 6%
  Population Tubulin-Different-Phenotype (%): 18%
  Total Cell Count: 54
[7]
  Population Apoptotic (%): 66%
  Population Fragmented Nuclei (%): 22%
  Population Healthy Nuclei (%): 23%
  Population Hoechst High Intensity Objects (%): 35%
  Population Membrane Permeable-Phenotype (%): 50%
  Population Mitochondria Different-Phenotype (%): 20%
  Population Mitotic Cells (%): 33%
  Population Normal (%): 64%
  Population Pyknosed Nuclei (%): 53%
  Population Tubulin-Different-Phenotype (%): 50%
  Total Cell Count: 197
[8]
  Population Apoptotic (%): 75%
  Population Fragmented Nuclei (%): 31%
  Population Healthy Nuclei (%): 9%
  Population Hoechst High Intensity Objects (%): 18%
  Population Membrane Permeable-Phenotype (%): 30%
  Population Mitochondria Different-Phenotype (%): 90%
  Population Mitotic Cells (%): 24%
  Population Normal (%): 81%
  Population Pyknosed Nuclei (%): 59%
  Population Tubulin-Different-Phenotype (%): 90%
  Total Cell Count: 79
[9]
  Population Apoptotic (%): 60%
  Population Fragmented Nuclei (%): 35%
  Population Healthy Nuclei (%): 53%
  Population Hoechst High Intensity Objects (%): 30%
  Population Mitochondria Different-Phenotype (%): 0%
  Population Mitotic Cells (%): 40%
  Population Normal (%): 69%
  Population Pyknosed Nuclei (%): 10%
  Population Tubulin-Different-Phenotype (%): 43%
  Total Cell Count: 136
[10]
  Population Apoptotic (%): 33%
  Population Fragmented Nuclei (%): 39%
  Population Healthy Nuclei (%): 57%
  Population Hoechst High Intensity Objects (%): 13%
  Population Membrane Permeable-Phenotype (%): 7%
  Population Mitochondria Different-Phenotype (%): 1%
  Population Mitotic Cells (%): 66%
  Population Normal (%): 86%
  Population Pyknosed Nuclei (%): 2%
  Population Tubulin-Different-Phenotype (%): 64%
  Total Cell Count: 153
[11]
  Population Apoptotic (%): 50%
  Population Fragmented Nuclei (%): 22%
  Population Healthy Nuclei (%): 23%
  Population Hoechst High Intensity Objects (%): 38%
  Population Membrane Permeable-Phenotype (%): 51%
  Population Mitochondria Different-Phenotype (%): 21%
  Population Mitotic Cells (%): 50%
  Population Normal (%): 61%
  Population Pyknosed Nuclei (%): 53%
  Population Tubulin-Different-Phenotype (%): 51%
  Total Cell Count: 230
[12]
  Population Apoptotic (%): 34%
  Population Fragmented Nuclei (%): 15%
  Population Healthy Nuclei (%): 34%
  Population Hoechst High Intensity Objects (%): 44%
  Population Membrane Permeable-Phenotype (%): 31%
  Population Mitochondria Different-Phenotype (%): 40%
  Population Mitotic Cells (%): 65%
  Population Normal (%): 55%
  Population Pyknosed Nuclei (%): 50%
  Population Tubulin-Different-Phenotype (%): 72%
  Total Cell Count: 247
